Bioassay records from PubChem.
Compounds with a hit are over-represented: about 2.2% of the library has one in this group of screens.
eIF4H inh – inhibitors of RNA binding by human eIF4H; Q15056; eIF4H fluorescence polarization binding assay; inhibition, % at 35 µM; 290,000 compounds, 0.94% hits; AID 2012;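 also: calls also rest on retests at 20 µM and on dose response follow-up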
VIM-2 inhibitor – inhibitors of Pseudomonas aeruginosa VIM-2 metallo-beta-lactamase | purified VIM-2, nitrocefin hydrolysis, epi-absorbance fluorescence | inhibition, % at 5.6 µM | 290,000 compounds, 0.89% hits;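 active = inhibition above the mean of all tested compounds plus 3 SD, cutoff set per screening run, cut at about 7.5% in these data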;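 also: red hydrolysis product quenches plate fluorescence so inhibitors raise well fluorescence; 0% = enzyme with DMSO and 100% = DMSO without enzyme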
PABP FP inh – PABP-poly(A) binding inhibition. PABP-poly(A) RNA binding, fluorescence polarization. calls only at 35 µM. 290,000 compounds, 1% hits. P11940;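 also: calls also rest on retests at 20 µM and on dose response follow-up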
MLLE-PAM2 inh – inhibitors of microRNA-mediated deadenylation, human PABP1 MLLE binding; P11940; GST-MLLE / FITC-PAM2 fluorescence polarization; inhibition, % at 20 µM; 360,000 compounds, 0.36% hits; AID 588489; in the data active = inhibition above about 35%, passing the limit was not always enough;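 also: plate controls were DMSO wells with GST-MLLE for no effect and wells lacking GST-MLLE protein for full effect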
IMP-1 inhibitor – inhibitors of Pseudomonas aeruginosa IMP-1 metallo-beta-lactamase | purified IMP-1, nitrocefin hydrolysis, epi-absorbance fluorescence | inhibition, % at 5.6 µM | 290,000 compounds, 0.45% hits | AID 1556;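 active = inhibition above the mean plus 3 SD of all compounds in the same screening run, cut at about 4.5% in these data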;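 also: 0% = IMP-1 with DMSO and 100% = DMSO wells lacking enzyme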
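System: purified recombinant IMP-1 beta-lactamase. Medium: Zinc- and detergent-supplemented HEPES buffer, pH 7.1. Compound: one 5.6 µM dose […]. Schedule: 15 min preincubation plus 25 min reaction at 25 °C. Technique: Epi-absorbance fluorescence, 480 nm excitation, 530 nm emission.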
* hit, by the source's call; i = inactive; ? = inconclusive; . = no result shown; + = active, no number. Unless noted, no rule for the calls is given here.

SMILES	eIF4H inh	VIM-2 inhibitor	PABP FP inh	MLLE-PAM2 inh	IMP-1 inhibitor
Cc1cc2cc(CNC(=O)c3ccc(S(=O)(=O)N4CCCC4)cc3)ccc2n1C	26.9	0.0	i	28.8	-0.3
CC(C)(C)OC(=O)N1CCCC1C(=O)NCCc1ccccc1 (stereo not drawn)	5.8	-4.0	+	-151.6	-2.2
CC(C)(CO)CNC(=O)c1ccc(OC2CCN(C(=O)C3CC3)CC2)cc1	-2.8	-0.7	i	-2.8	-0.7
CC(=O)Nc1ccc(NC(=O)c2ccccc2Nc2ccccc2)cc1	-21.4	-3.0	i	0.4	-1.3
O=C(Nc1ccc(F)cc1)NC1CCN(Cc2nnnn2Cc2ccco2)CC1	74.3*	-3.1	+	6.2	-2.4
COCCn1c(SCc2ccc(C)cc2)nc2c1c(=O)[nH]c(=O)n2C	.	.	.	4.8	.
CC(=O)c1c(N2CCN(Cc3ccccc3)CC2)nc(=S)n(-c2ccccc2)c1C	53.7*	-0.7	+	-7.7	-2.0
COc1cccc(N2CCN(C(=O)c3[nH]c(C)c(C(C)=O)c3C)CC2)c1	1.7	-4.5	i	8.6	-3.6
O=c1c2ccccc2ncn1-c1cccc(Cl)c1	6.4	4.9	i	1.2	35.6*
CCN(CC)CCNC(=O)c1c(C)n(-c2ccccc2)c2cc(Br)c(OC)cc12	-14.7	8.0*	i	-9.2	-1.8
Cc1oc(-c2ccc(F)cc2)cc1-c1nn2c(-c3ccco3)nnc2s1	.	-3.3	.	.	-2.8
C/C(=N\NC(=O)c1cccc(N/N=C(\C)c2ccco2)c1)c1ccco1	90.2*	0.0	+	-18.7	-0.8
CCOC(=O)c1c2ccc(OCC(=O)NN)cc2n2ccccc12	9.7	1.3	i	58.0*	-3.8
Cc1cc2oc(=O)cc(CN3CCCCC3)c2cc1C	9.1	2.5	i	-0.1	0.5
Cn1c(SCC(=O)Nc2nncs2)nnc1C1CC1	89.5*	-2.5	+	-11.3	-0.1
CC12CCC(=O)N1C(C(=O)Nc1nc3ccc(Cl)cc3s1)CS2 (stereo not drawn)	.	.	.	2.7	.
COc1ccc(NC(=S)N/N=C2\CC(C)(C)Oc3ccc(OC)cc32)cc1	-6.8	-1.9	i	36.8*	-1.2
O=C(CN1C(=O)S/C(=C\c2ccc(-c3cc(C(=O)O)ccc3Cl)o2)C1=O)Nc1ccc2c(c1)OCO2	67.7*	-1.8	+	6.0	16.8*
CCOC(=O)c1ccccc1N/C=C1\CCCC1=O	5.2	12.1*	i	-56.8	-1.7
c1ccc(-c2nn3c(-c4ccccc4)nnc3o2)cc1	.	.	.	-7.1	.
COC(=O)c1sc(N2C(=O)C(O)=C(C(=O)c3ccc(C)o3)C2c2ccco2)nc1C (stereo not drawn)	52.2*	0.1	+	-18.9	-0.3
Cc1ccc(CCNC(=O)CCS(=O)(=O)c2ccc(Br)cc2)cc1	2.9	-1.5	i	-0.3	-2.1
O=C(CSc1nnc(NC(=O)c2c(F)cccc2F)s1)NCC1CCCO1 (stereo not drawn)	.	.	.	10.8	.
O=c1c(N2CCOCC2)nsn1Cc1ccccc1	-4.4	-2.7	i	-0.1	6.0*
Cc1ccc(N2CCN(C(=O)c3ccccc3NC(=O)/C=C\C(=O)O)CC2)cc1	-12.0	0.5	i	15.2	-0.4
SMILES	eIF4H inh	VIM-2 inhibitor	PABP FP inh	MLLE-PAM2 inh	IMP-1 inhibitor
Cc1cccc(C(=O)Nc2sc3c(c2C(=O)O)CCCC3)c1	5.6	-2.2	i	8.3	-0.3
Cc1nc2ccccc2c2oc(C(=O)NCCN3CCCCC3C)cc12 (stereo not drawn)	18.4	10.6*	i	-6.5	-3.3
COc1ccc(C(=O)NCc2ccc3c(c2)cc(C)n3C)cc1OC	24.8	0.0	i	27.9	-2.3
CC1C2C(c3ccccc3)N(C)C(=O)N(C)C2N(C)C(=O)N1C (stereo not drawn)	57.2*	2.8	+	20.8	0.4
CN1c2ccccc2N(C)C1(C)c1ccccc1	66.8*	-3.2	+	13.3	-5.0
CCc1cc(C(=O)OC)c(NC(=O)CCC(=O)O)s1	-0.1	1.4	i	28.1	14.8*
COc1ccc(CCNC(=O)CSc2ccc(-c3ccco3)nn2)cc1	44.5	2.2	i	12.7	-2.3
O=C(NC12CC3CC(CC(C3)C1)C2)c1ccc(=O)oc1	-1.6	-4.3	i	10.3	-4.9
Cn1c(NCCc2ccccc2)cc(=O)n(C)c1=O	3.6	0.2	i	5.7	2.3
Cc1ccc(NC(=O)COc2ccc(/C=C3/SC(=Nc4ccccc4)N(Cc4cccnc4)C3=O)cc2)cc1	58.0*	-4.4	+	-18.5	-4.0
CCOC(=O)C1CCc2c(ccc3ccccc23)N1CCC#N (stereo not drawn)	.	.	.	-3.6	.
Cc1ccc(NC(=O)C2=C(O)c3sccc3N(C)S2(=O)=O)cc1	-13.7	-0.3	i	-5.6	0.1
Cc1ccccc1-n1c(SCC(=O)c2cc(C)n(C)c2C)nnc1-c1cccnc1	15.5	-6.0	i	-19.2	-4.1
O=C(Nc1ccccc1)c1cc(C2CCCCN2S(=O)(=O)c2ccccc2)on1 (stereo not drawn)	.	.	.	-1.0	.
CN(Cc1nc2ccccc2c(=O)[nH]1)C(=O)c1ccc(S(=O)(=O)N2CCCC2)cc1	.	.	.	4.2	.
OC(c1ccccc1)(c1nc(-c2ccc(F)c(Cl)c2)cs1)C(F)(F)F (stereo not drawn)	.	.	.	-2.2	.
NS(=O)(=O)c1ccc(CCNC(=O)C(=O)c2cn(CC(=O)N3CCCC3)c3ccccc23)cc1	-3.8	0.7	i	4.8	-0.9
Clc1cccc(C2Nc3cccc4cccc(c34)N2)c1	52.7*	4.1	+	8.9	1.9
Oc1ccc(Cl)cc1CNc1nccs1	9.0	1.6	i	9.7	8.4*
O=C(O)CSc1cc(C(=O)c2ccccc2O)cn2c(=O)c3c(-c4ccccc4)csc3nc12	68.5	-1.8	+	-22.6	-1.6
C[C@H](NS(=O)(=O)c1ccc2c(c1)OCCCO2)C(=O)N1CCN(c2ccc(F)cc2)CC1	.	.	.	41*	.
Cc1ccc(Nc2nnc(SCc3cc(=O)n4cc(C)ccc4n3)s2)cc1	1.3	2.3	i	-18.8	-2.7
CCc1noc(C)c1C(=O)N1CCN(S(=O)(=O)c2ccccc2C(F)(F)F)CC1	.	.	.	88.3*	.
Cc1cc2cc(CNC(=O)c3cccs3)ccc2n1C	8.2	-1.0	i	45.2*	-3.0
c1coc(-c2ccnc3nc(-n4cccc4)nn23)c1	93.9*	5.0	+	-5.7	-3.6
COc1ccc(NC(=O)COC(=O)c2ccc3c(c2)OCO3)c(OC)c1	.	.	.	3.0	.
NS(=O)(=O)c1ccc(CCNS(=O)(=O)c2ccc3c(c2)NC(=O)CO3)cc1	6.0	-4.2	i	-4.4	-1.8
COc1ccc(C(=O)NC(=S)NC2CCSC2=O)cc1 (stereo not drawn)	-3.1	-2.6	i	38.4*	-3.0
CC1(C)CC(=O)C2=C(C1)NC(SCC(N)=O)=C(C#N)C21CCCCC1	2.5	1.4	i	36.5*	1.4
